ERAP1 HTS inh: ERAP1 (human) enzyme inhibition; hit rate 0.15% among 340,000; inhibition, % at 10.7 µM; AID 652197; Q9NZ08; recombinant ERAP1, Leu-AMC fluorescence, 60 min;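 active means mean replicate inhibition of at least 30%, or all replicates individually reaching that 30% level; inactive means mean below 30% and not every replicate reaching it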
S100A4 MyoIIA: inhibitors of human S100A4 binding to myosin IIA peptide; hit rate 0.14% among 360,000; inhibition, % at 10.7 µM; P26447; S100A4/TAMRA-MyoIIA peptide fluorescence polarization;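 active means mean inhibition of at least 70% across replicates, with every replicate also reaching that level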
Target sequence (P26447 whole entry, looked up): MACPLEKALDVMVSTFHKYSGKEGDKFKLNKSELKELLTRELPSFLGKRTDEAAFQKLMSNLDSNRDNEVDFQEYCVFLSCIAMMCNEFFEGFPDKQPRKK
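incubation = readout 5 min after mixing, signal stable up to 60 min | system = S100A4 monomer protein | buffer or medium = HEPES pH 7.2 with CaCl2, KCl, NaCl, DTT, Triton | benchmarks = neutral control DMSO, positive control TFP | also added = fluorescent myosin IIA peptide, 5 nM | compound dosing = one concentration per compound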
MLL AF4-AF9 inh: blocks AF4 peptide binding to human AF9; AlphaScreen, biotin-AF4 peptide binding to FLAG-AF9; inhibition, % at 10 µM; hit rate 0.47% among 350,000; AID 651704;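 active means every replicate reaching a set inhibition limit, whatever the replicate mean, cut at about 25% in these data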
miR-122 sensor: blocks miR-122 activity in Huh7 sensor cells; Huh7 miR-122 Renilla luciferase sensor, 48 h; neutral wells = 0, positive control = 100; activation (reporter increase), % at 12.5 µM; hit rate 0.3% among 340,000;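 active means mean replicate activation score at least 90 and every replicate individually at or above 90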;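 further: higher luciferase means less miR-122 activity so hits act as miR-122 inhibitors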
Rtt109 HAT inh: blocks Candida albicans Rtt109/Vps75 acetyltransferase activity. Q5AAJ8. purified Rtt109/Vps75, ThioGlo CoA-SH fluorescence, 4 h. inhibition, % at 34.9 µM. hit rate 0.16% among 330,000. AID 540336;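 active means inhibition of at least 50% in every replicate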
Target sequence (Q5AAJ8 whole entry, looked up): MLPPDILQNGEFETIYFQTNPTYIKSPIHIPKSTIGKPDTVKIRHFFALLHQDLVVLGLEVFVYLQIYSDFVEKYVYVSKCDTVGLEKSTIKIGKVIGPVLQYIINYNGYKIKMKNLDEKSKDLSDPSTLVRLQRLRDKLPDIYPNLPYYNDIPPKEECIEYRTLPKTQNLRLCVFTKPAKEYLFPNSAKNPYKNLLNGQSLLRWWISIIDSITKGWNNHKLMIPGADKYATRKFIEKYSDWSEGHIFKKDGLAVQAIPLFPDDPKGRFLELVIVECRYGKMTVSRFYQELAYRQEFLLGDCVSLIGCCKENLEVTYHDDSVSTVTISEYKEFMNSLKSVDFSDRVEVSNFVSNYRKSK
Numbers stand for hits; i = inactive; nt = no result shown; ! = not confirmed by another sample; [ ] = another dose, or the depositor's remark. A selection: hits, their analogues and other compounds. The true share with any hit is near 0.86%.

SMILES	ERAP1 HTS inh	S100A4 MyoIIA	MLL AF4-AF9 inh	miR-122 sensor	Rtt109 HAT inh
O=c1ccc2ccc(O[C@@H]3O[C@H](CO)[C@@H](O)[C@H](O)[C@H]3O)c(O)c2o1	nt	i	i	nt	i
COc1cc2ccccc2cc1C(=O)N(CCN(C)C)c1nc2c(C)cccc2s1	i	i	i	i	i
C[C@@H]1CN([C@@H](C)CO)C(=O)CCCn2cc(nn2)CO[C@H]1CN(C)S(=O)(=O)c1ccc(Oc2ccccc2)cc1	i	82.2!	i	i	nt
CCCCS(=O)(=O)/C=C\C=C/S(=O)(=O)CCCC	nt	nt	nt	i	149.0
COc1ccc2c3c(n(C)c2c1)[C@@H](CO)N(Cc1nccs1)CC31CN(C(C)=O)C1	i	i	i	nt	nt
Cc1ccc(-n2cc(CNCCCn3ccnc3C)c(-c3ccc(F)cc3)n2)cc1	i	i	26	i	i
Cc1ccc(CN2CCN(CC(=O)N3CCC(C(N)=O)CC3)C2=O)cc1	i	i	41.5	i	i
O=C(NCCN1CCOCC1)[C@]1(Cc2ccccc2)N=C(c2ccc(OCCCO)cc2)O[C@@H]1c1ccccc1	i	i	i	nt	nt
CCc1cccc(NC(=O)C2CCCN(c3ncnc4c3nc3n4CCCCC3)C2)c1 (stereo unspecified)	i	i	i	i	87
Cc1ccc(N(C)c2nc(N)nc(N)c2N=O)cc1	i	191	i	nt	nt
O=C(Nc1ccc2c(c1)OCO2)N1[C@@H]2CNC[C@H]1C2c1ccc(/C=C/c2ccccc2)cc1 (stereo partly specified)	i	i	i	nt	nt
COc1ccc2c3c(n(C)c2c1)[C@H](CO)N(C(=O)c1cccnc1)CC31CN(C)C1	nt	nt	i	nt	nt
COc1ccc2c3c([nH]c2c1)[C@H](CO)N(C(=O)CN(C)C)CC31CCN(Cc2ccccc2Cl)CC1	i	i	28	nt	nt
COc1cccc(-c2ccc3c(c2)[C@H]2[C@H](CCN2C(=O)c2cccc(F)c2)[C@H](CO)N3)c1	i	i	i	i	nt
COCC(=O)N1CC2(CN(Cc3ccccc3Cl)C2)c2c([nH]c3cc(OC)ccc23)[C@@H]1CO	nt	nt	i	nt	nt
C[C@H](NC(=O)[C@@H]1N[C@@H]2c3ccc(-c4ccc(C(=O)N(C)C)cc4)c(=O)n3C[C@@H]2[C@H]1CO)c1ccccc1	i	i	i	i	nt
Cc1ccc(NC(=O)CNC(=O)c2cccs2)cc1S(=O)(=O)Nc1ccc(Cl)cc1	i	i	i	98.2	i
O=C(NC1CCCCC1)N[C@@H]1C=C[C@@H](CC(=O)N2CCOCC2)O[C@@H]1CO	i	i	38.2	nt	nt
Cc1ccc(S(=O)(=O)N(C)C[C@H]2OCCCC[C@@H](C)Oc3ccc(NC(=O)Nc4ccccc4)cc3C(=O)N([C@@H](C)CO)C[C@H]2C)cc1	i	i	i	i	nt
O=C(Nc1sc2c(c1C(=O)O)CCC2)c1cccs1	nt	nt	nt	201.9	i
O=C(C[C@H]1C[C@H]2c3cc(NC(=O)Nc4ccc(F)cc4)ccc3O[C@H]2[C@H](CO)O1)NC1CCCC1	i	i	i	i	nt
CN(C)CCCN(C(=O)c1ccc2c(c1)CCCC2)c1nc2c(F)cccc2s1	i	i	32	i	i
O=C(NC1CCCCC1)N[C@@H]1C=C[C@H](CC(=O)N2CCOCC2)O[C@H]1CO	i	i	i	nt	nt
Cc1ccccc1NC(=O)Nc1ccc2c(c1)C(=O)N(C)[C@@H]1CC[C@@H](CC(=O)NCC3CC3)O[C@@H]1CO2	i	i	i	i	nt
O=C(Nc1ccc(C(F)(F)F)cc1)N[C@H]1C=C[C@@H](CC(=O)N2CCCCC2)O[C@@H]1CO	i	127.9	i	i	nt
SMILES	ERAP1 HTS inh	S100A4 MyoIIA	MLL AF4-AF9 inh	miR-122 sensor	Rtt109 HAT inh
Cc1cc(C(=O)Nc2cccc3c2O[C@@H](CN(C)Cc2ccccc2)[C@H](C)CN([C@H](C)CO)C3=O)n(C)n1	i	i	i	i	nt
Cc1cc(C)c(S(=O)(=O)NCc2ccc3c(c2)cc(C)n3C)c(C)c1	i	82.9	i	i	i
COc1ccc(NC(=O)CNC(=O)c2cccs2)cc1Cl	i	i	i	i	i
O=C1Nc2ccccc2/C1=C/C(=O)c1cccs1	nt	nt	nt	i	i
COC(=O)c1sccc1NC(=O)C1CC2CCC1C2 (stereo unspecified)	nt	nt	nt	i	i
Cc1c(O)ccc2cc(S(=O)(=O)c3ccccc3)c(=O)oc12	132.0	i	i	nt	i
CCCNC(=O)C[C@@H]1C[C@@H]2c3cc(NS(=O)(=O)c4ccc(OC)cc4)ccc3O[C@@H]2[C@H](CO)O1	nt	nt	nt	i	nt
CN1C(=O)c2cc(NC(=O)Cc3cccs3)ccc2OC[C@@H]2O[C@@H](CC(=O)NCC3CCCCC3)CC[C@@H]21	i	i	i	195.6[16.7 µM]	nt
COc1ccc(S(=O)(=O)n2nc(-c3ccc(Cl)cc3)cc2N)cc1OC	nt	i	i	i	i
C[n+]1cccc(C(=O)N/N=C/c2ccc3c(c2)OCO3)c1	45.6	i	i	i	i
C[C@H]1CN([C@@H](C)CO)C(=O)Cc2cc(NS(=O)(=O)c3ccc(F)cc3)ccc2O[C@H]1CN(C)Cc1ccc(C(=O)Nc2ccccc2N)cc1	i	i	i	113.8[16.7 µM]	nt
